# Screening results deposited in PubChem BioAssay by Sanford-Burnham Center for Chemical Genomics.
# Only a sample is shown.
# Apaf1 activ = activators of human Apaf-1 apoptosome; activity change, negative = activation, % at 20 µM; Apaf-1 apoptosome caspase-3 activation, DEVD-Rh110 fluorescence; hits give low values; O14727; 330,000 tested, 0.31% active;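 active means activity change at or below -40% at 20 µM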
# Target sequence (O14727 whole entry, looked up): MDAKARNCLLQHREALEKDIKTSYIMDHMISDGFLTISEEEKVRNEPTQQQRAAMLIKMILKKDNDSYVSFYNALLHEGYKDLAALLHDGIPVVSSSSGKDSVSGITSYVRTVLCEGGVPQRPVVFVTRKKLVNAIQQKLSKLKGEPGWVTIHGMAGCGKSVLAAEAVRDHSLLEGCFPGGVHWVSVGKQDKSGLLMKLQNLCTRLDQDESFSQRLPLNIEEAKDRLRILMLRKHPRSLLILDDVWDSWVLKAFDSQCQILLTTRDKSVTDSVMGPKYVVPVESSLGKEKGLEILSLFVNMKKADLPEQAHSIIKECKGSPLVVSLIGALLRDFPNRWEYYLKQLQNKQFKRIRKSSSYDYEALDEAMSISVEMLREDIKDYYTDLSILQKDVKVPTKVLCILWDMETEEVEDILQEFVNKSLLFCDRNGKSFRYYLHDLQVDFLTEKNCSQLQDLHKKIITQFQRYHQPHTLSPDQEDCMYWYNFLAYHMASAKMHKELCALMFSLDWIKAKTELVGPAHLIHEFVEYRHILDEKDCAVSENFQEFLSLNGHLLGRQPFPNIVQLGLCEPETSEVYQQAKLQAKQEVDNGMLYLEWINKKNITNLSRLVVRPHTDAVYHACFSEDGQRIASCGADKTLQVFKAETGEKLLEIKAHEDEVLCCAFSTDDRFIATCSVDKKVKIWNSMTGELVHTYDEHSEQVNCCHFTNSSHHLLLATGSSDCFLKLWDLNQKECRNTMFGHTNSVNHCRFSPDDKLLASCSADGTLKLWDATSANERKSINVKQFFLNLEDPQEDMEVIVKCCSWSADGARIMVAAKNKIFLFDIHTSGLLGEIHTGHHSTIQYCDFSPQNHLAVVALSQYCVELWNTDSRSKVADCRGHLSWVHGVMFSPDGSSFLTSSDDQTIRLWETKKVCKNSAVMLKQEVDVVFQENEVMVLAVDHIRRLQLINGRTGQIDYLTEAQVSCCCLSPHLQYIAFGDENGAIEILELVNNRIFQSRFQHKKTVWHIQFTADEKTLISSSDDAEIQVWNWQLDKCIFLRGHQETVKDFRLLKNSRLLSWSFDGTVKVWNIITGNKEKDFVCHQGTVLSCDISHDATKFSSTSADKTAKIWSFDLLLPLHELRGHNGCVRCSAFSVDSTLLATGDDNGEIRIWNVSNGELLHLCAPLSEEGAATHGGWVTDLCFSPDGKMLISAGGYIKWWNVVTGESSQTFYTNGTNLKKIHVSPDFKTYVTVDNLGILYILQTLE
#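 Material: biochemical Apaf-1 apoptosome reconstitution; Medium: 20 mM HEPES buffer, pH 7.5, containing CHAPS and BSA; Reagent: dATP, cytochrome c, and (Z-DEVD)2-Rh110 caspase-3 substrate; Times: 30 min preincubation, 50 min reaction, room temperature; Signal: Rh110 fluorescence, excitation 480 nm, emission 540 nm; Measure: Caspase-3 activity via Apaf-1.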
# Rh110 act interf = counter-screen for Apaf-1 activators: fluorescence interference. shares compounds with Apaf1 activ. Rh110 fluorescence interference, quenched caspase reaction, Ex480/Em540. fluorescence interference (activity change), % at 20 µM, hits read low. 980 tested, under 10 active;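 active means mean activity change at or below -40% when tested at 20 µM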
# Apaf-1 act conf = confirmation of human Apaf-1 activators; reconstituted apoptosome caspase-3 activity, DEVD-Rh110 fluorescence; hits give low values; AID 504617; activity change, negative = activation, % at 20 µM; shares compounds with Apaf1 activ; 980 tested, 5% active;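 active means mean activity change at or below -40%, meaning activation of 40% or more, at 20 µM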
# Apaf1 act interf = counter-screen for Apaf-1 activators: fluorescence interference, dose response; AID 588592; EC50, µM; 55 tested, under 10 active; fluorescence interference counterscreen, Apaf-1 activator assay; shares compounds with Apaf1 activ; call rule not given here
# Hits are given with their value; - = inactive; . = no result shown.
SMILES,Apaf1 activ,Rh110 act interf,Apaf-1 act conf,others
O=c1[nH]c(Nc2ccccn2)cc2ccccc12,-,.,.,
COc1ccc(CC(=O)N(C)CC(=O)Nc2ccccc2C(F)(F)F)cc1S(=O)(=O)N1CCOCC1,-,.,.,
CC(C)c1ccc(/C=N/NC(=O)c2ccccc2Cl)cc1,-194,-,-,
CC(=O)Oc1ccc2c(c1)Oc1cc(OC(C)=O)ccc1C21OC(=O)c2ccccc21,-259,-154,-73,
C[C@@H](CN1CCC[C@H]1CN1C(N)=NC[C@@H]1Cc1ccccc1)N1C[C@@H](Cc2ccccc2)N(CCc2ccc(Cl)c(Cl)c2)C1=N,-,.,.,
COC(=O)CCC(=O)N1CN2CN(C(=O)CCC(=O)OC)CC([N+](=O)[O-])(C2)C1,-152,-,-,
CC(=O)OC1=C(O)C(=O)c2ccccc2C1=O,-,.,.,
COc1ccc(N=CC2=C(Nc3ccc(OC)cc3)c3c(C)nn(-c4ccccn4)c3CC2)cc1,-,.,.,
CCOC(=O)N1CCC(NC(=O)c2ccc3c(c2)sc2nc(-c4ccc(OC)cc4)cn23)CC1,-,.,.,
CCCCC[n+]1ccn(C2=C([O-])c3ccccc3C(=O)/C2=N\S(=O)(=O)c2ccc(Cl)cc2)c1,-,.,.,
COc1ccc(CCN(C)C(=O)C2CC(=O)N(Cc3ccc(C)cc3)C2)cc1OC (stereo unspecified),-,.,.,
O=C(O)CCCN1C(=O)/C(=C/c2ccc(-c3nc4ccccc4s3)o2)SC1=S,-405.6,-,-,
Oc1ccc(Br)cc1-c1nc2cnccn2c1NC1CCCC1,-566.0,-,-,
COc1ccc(-n2c3nc4ccccc4nc3c3c(=N)oc(C)nc32)cc1,-,.,.,
Clc1nc(Nc2ccc(N3CCOCC3)cc2)c2ccccc2n1,-393,-,-,
CC[C@H](C)[C@@H]1NC(=O)[C@H]([C@@H](C)CC)NC(=O)[C@@H](CC(C)C)NC(=O)[C@H](Cc2ccccc2)NC(=O)[C@H](Cc2ccccc2)NC(=O)[C@@H]2CCCN2C(=O)[C@@H]2CCCN2C(=O)[C@H](C(C)C)NC(=O)[C@H](CC(C)C)NC1=O,-,.,.,
CC(C)OCCCNC1=C(Cl)C(=O)c2ccccc2C1=O,-,.,.,
COc1ccc([N+](=O)[O-])cc1NC1C2CC3CC(C2)CC1C3 (stereo unspecified),-522,-,-,
O=C(NC1=C(Nc2ccc(F)cc2)C(=O)c2ccccc2C1=O)c1ccc(Cl)cc1,-,.,.,
Cc1ccc(-n2nc3c(c2NC(=O)c2ccco2)CS(=O)(=O)C3)cc1C,-391,-,-,
COc1ccc(C(=O)c2c(C(F)(F)F)oc3c2C(=O)c2ccccc2C3=O)cc1OC,-,.,.,
COc1ccc(-c2nc(-c3ccccc3)c(-c3cccs3)[nH]2)cc1OC,-373,-,-,
CCCC1=Nc2cc(C(=O)NCCCOCC)ccc2Sc2ccccc21,-,.,.,
O=C1C=C(N2CCCCC2)c2ccccc2C1=O,-,.,.,
COc1ccc(/C=N/Nc2cc(C)nc3ccc(Br)cc23)cc1,-,.,.,
SMILES,Apaf1 activ,Rh110 act interf,Apaf-1 act conf,others
COc1cccc(C(C[N+](=O)[O-])c2c(C)[nH]n(-c3ccccc3)c2=O)c1 (stereo unspecified),-,.,.,
O=C1OC(Nc2cc(Br)cc3cccnc23)c2ccccc21 (stereo unspecified),-,.,.,
COc1ccc2oc(C)c(C(=O)Cn3ccnc3)c2c1,-246,-,-,
COc1ccc(CCNc2nc(-c3ccc(F)cc3)c(CC(=O)O)s2)cc1OC,-162,-,-,
O=C(NCCCO)Nc1ccc2nc(-c3ccco3)c(-c3ccco3)nc2c1,-,.,.,
CCOC(=O)Nc1sc2c(c1C#N)CCCC2,-62,-,-,
CN(C)CCCNc1cc(O)c2ncccc2c1,-,.,.,
C#CCOCCOCCOCCNc1nc(N2CCN(C(=O)[C@H](CCCCN)n3cc([C@@H](N)C(C)CC)nn3)CC2)nc(N2CCN(C(=O)[C@H](Cc3cc4ccccc4[nH]3)n3cc([C@@H](N)C(C)CC)nn3)CC2)n1 (stereo partly specified),-,.,.,
Cc1ccc(-n2c(SCC(=O)Nc3cc(C)on3)nc3c([nH]c4ccccc43)c2=O)cc1,-,.,.,
CCCCC[n+]1ccn(C2=C([O-])c3ccccc3C(=O)/C2=N\S(=O)(=O)c2ccccc2)c1,-,.,.,
O=C(O)c1cccc(-c2ccc(/C=c3/sc4nc5ccccc5n4c3=O)o2)c1,-195,-,-,Apaf1 act interf=-
CC(Oc1cccc(Cl)c1)C(=O)Nc1cc(S(=O)(=O)N2CCOCC2)ccc1N1CCCCC1 (stereo unspecified),-,.,.,
COc1cccc(Cn2c(N)c(C#N)c3nc4ccccc4nc32)c1OC,-,.,.,
O=C(c1ccccc1)N1CCCOC1c1ccccc1 (stereo unspecified),-67,-,-,
CCCCC(=Nc1ccc(N)cc1)C1=C(O)C(C(=O)OC)C(C)(C)CC1=O (stereo unspecified),-,.,.,
CN(C)CCCN1c2ccccc2Sc2ccc(Cl)cc21,-,.,.,
COc1ccc(/C=N/NC(=O)c2ccc(CSc3nncn3C)cc2)cc1OC,-192,-,-,
COc1ccc(NC(=O)c2cc(-c3ccncc3)nc3ccc(Br)cc23)cc1OC,-,.,.,
COc1ccc2sc3ccccc3c(=O)c2c1,-77,-,-,
Brc1ccc(-c2cn3nc4c(nc3n2)CCCC4)cc1,-,.,.,
Cc1ccc(C(=O)c2c3ccc(N)cc3nn2CCC(N)=O)cc1,-,.,.,
c1cc2c3c(cccc3c1)NC1(CCCCCC1)N2,-,.,.,
COc1cc(OC)c2c(-c3ccccc3)cc(=O)oc2c1C(CCN1CCCCC1)c1ccc(N(C)C)cc1 (stereo unspecified),-,.,.,
O=c1[nH]c(Nc2ccccc2)cc2ccccc12,-,.,.,
Cc1ccc(CNC(=O)CN(C)S(=O)(=O)c2cnc[nH]2)cc1,-237,-,-,
SMILES,Apaf1 activ,Rh110 act interf,Apaf-1 act conf,others
COc1ccc(CCN2C(=O)C3C4CC(C5C(C(=O)NN)=NOC45)C3C2=O)cc1OC (stereo unspecified),-311.6,-,-,
COC(=O)CCC(=O)OC1(C)C(=O)C=C2C=C(C3CC3)N(CCCOC(C)C)C=C2C1=O (stereo unspecified),-,.,.,
CC(OC(=O)c1ccc(-n2cnnn2)cc1)C(=O)Nc1ccccc1F (stereo unspecified),-229,-,-,
CCc1ccccc1OCC(=O)Nc1ccc(N2CCCC2)cc1C,-,.,.,
C#CCOCCOCCOCCNc1nc(N2CCN(C(=O)CCCCCCCCCCNC(=O)[C@@H](CCSC)n3cc(CCO)nn3)CC2)nc(N2CCN(C(=O)CCCCCCCCCCNC(=O)[C@H](CCCN=C(N)N)n3cc(C[C@@H](C)CC)nn3)CC2)n1,-,.,.,
Cc1ccc(C)c(S(=O)(=O)/N=C2\C=C(NS(=O)(=O)c3ccccc3)C(=O)c3ccccc32)c1,-,.,.,Apaf1 act interf=-
COc1ccc(Cn2c(N)c(C#N)c3nc4ccccc4nc32)cc1,-,.,.,
CN1CCC[C@H]1c1cccnc1,-,.,.,
CCC(C)(C)c1ccc(OCCCC[n+]2ccc(C)cc2)c(C(C)(C)CC)c1,-,.,.,
O=C1Cc2cc(S(=O)(=O)N3CCNCC3)ccc2N1,-,.,.,
CN(CC(=O)Nc1ccc(Cl)c(C(F)(F)F)c1)C(=O)CC1Sc2ccccc2NC1=O (stereo unspecified),-,.,.,
O=C(OCC(=O)N1CCC(c2ccccc2)=N1)c1ccc([N+](=O)[O-])s1,-,.,.,
COc1ccc(C(=O)Nc2ccc3c(c2)C(=O)c2ccccc2C3=O)cc1OC,-507,-,-,Apaf1 act interf=-
O=C(NCc1cccnc1)c1cc(Sc2cccc(Cl)c2)nc2ccccc12,-47.0,-,-,
O=C(O)c1ccc2nc(-c3ccco3)c(-c3ccco3)nc2c1,-,.,.,
CC(C)CC(=O)NC(NC(=S)Nc1sc2c(c1C#N)CCCC2)C(Cl)(Cl)Cl (stereo unspecified),-215,-,-,
N#CC1=C(N)Oc2n[nH]c(-c3cccs3)c2C1c1ccsc1 (stereo unspecified),-,.,.,
